Measured values as given in the array DNA melting data of Ke et al. (doi:10.1101/2024.01.08.574731).

What was measured:
[1] = folding enthalpy; higher = less favourable; fluorescence melt of hairpins on a sequencing array, two-state fit; details: sodium 0.088 M
In short: (§1)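 Hairpins were imaged by Cy3 fluorescence on a sequenced MiSeq flow cell with annealed Cy3 and quencher oligos, in 50 mM Na-HEPES pH 8.0, 25 mM NaCl, in 2.5 °C steps up to 60 °C. Bootstrapped two-state fits of normalised signals gave melting temperature and folding enthalpy. Four replicates were combined by inverse variance, and fitted temperatures were raised by 9.35 °C to match UV melts.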

[2] = melting temperature; fluorescence melt of hairpins on a sequencing array, two-state fit, raised by 9.35 °C to match UV melts; details: sodium 0.088 M
In short: as §1

Sequence	folding enthalpy [1]	Tm [2]
GATCCCGAAAGGGGGATC ((((((....)))..)))	-20.1 kcal/mol	51 °C
GATCCCGACGGGGATC ((((((....))))))	-27.8 kcal/mol	65.8 °C
GATCCCGACTGGGATC ((((((....))))))	-38.5 kcal/mol	65.8 °C
GATCCCGCTGGGATC ((((((...))))))	-37.4 kcal/mol	63.2 °C
GATCCCGGAAACGAGATC ((((.((....)).))))	-29.6 kcal/mol	41.7 °C
GATCCCGGAAACGGAATC (((.(((....))).)))	-24.7 kcal/mol	40.1 °C
GATCCCGGAGGGGATC ((((((....))))))	-19.4 kcal/mol	65.8 °C
GATCCCGGTGGGATC ((((((...))))))	-29.6 kcal/mol	65.7 °C
GATCCCGTTGGGATC ((((((...))))))	-31.5 kcal/mol	64.4 °C
GATCCCGTTTGGGATC ((((((....))))))	-43.4 kcal/mol	63.6 °C
GATCCCTACCGGGATC ((((((....))))))	-32.7 kcal/mol	61.9 °C
GATCCCTATTGGGATC ((((((....))))))	-43.1 kcal/mol	62.8 °C
GATCCCTCACGGGATC ((((((....))))))	-39.5 kcal/mol	59 °C
GATCCCTCTAGGGATC ((((((....))))))	-33.9 kcal/mol	66.6 °C
GATCCCTCTGGGATC ((((((...))))))	-31.3 kcal/mol	66.6 °C
GATCCCTGCCGGGATC ((((((....))))))	-42.8 kcal/mol	60 °C
GATCCCTGGTGGGATC ((((((....))))))	-31.1 kcal/mol	58.1 °C
GATCCCTGTTGGGATC ((((((....))))))	-42.8 kcal/mol	62 °C
GATCCCTTCAGGGATC ((((((....))))))	-31.4 kcal/mol	68.3 °C
GATCCCTTCCGGGATC ((((((....))))))	-35.3 kcal/mol	59.5 °C
GATCCCTTCTGGGATC ((((((....))))))	-39.1 kcal/mol	62.5 °C
GATCCCTTGGGGATC ((((((...))))))	-33 kcal/mol	60.1 °C
GATCCGAACACGGATC ((((((....))))))	-36.6 kcal/mol	57.2 °C
GATCCGAACGCGGATC ((((((....))))))	-39.6 kcal/mol	55.1 °C

Sequence	folding enthalpy [1]	Tm [2]
GATCCGAATGCGGATC ((((((....))))))	-37.8 kcal/mol	54.1 °C
GATCCGACCGCGGATC ((((((....))))))	-34.6 kcal/mol	56.8 °C
GATCCGACGACGGATC ((((((....))))))	-36.6 kcal/mol	56.7 °C
GATCCGAGCACGGATC ((((((....))))))	-38.2 kcal/mol	58.5 °C
GATCCGAGCGCGGATC ((((((....))))))	-42.4 kcal/mol	58.8 °C
GATCCGAGTACGGATC ((((((....))))))	-40.8 kcal/mol	58.6 °C
GATCCGATATCGGATC ((((((....))))))	-39.9 kcal/mol	59.2 °C
GATCCGATCACGGATC ((((((....))))))	-40.6 kcal/mol	59.5 °C
GATCCGCACCCGGATC ((((((....))))))	-38.6 kcal/mol	55.4 °C
GATCCGCCAGCGGATC ((((((....))))))	-44.9 kcal/mol	65.2 °C
GATCCGCCCCCGGATC ((((((....))))))	-40.6 kcal/mol	56.5 °C
GATCCGCCCTCGGATC ((((((....))))))	-40.6 kcal/mol	57.1 °C
GATCCGCGAAAGCGTATC (((.(((....))).)))	-18.4 kcal/mol	43.4 °C
GATCCGCGACGGATC ((((((...))))))	-39 kcal/mol	57.9 °C
GATCCGGAAGCGGATC ((((((....))))))	-33.2 kcal/mol	59.8 °C
GATCCGGACCCGGATC ((((((....))))))	-36.9 kcal/mol	61.1 °C
GATCCGGAGACGGATC ((((((....))))))	-32.9 kcal/mol	63.6 °C
GATCCGGAGGCGGATC ((((((....))))))	-33.4 kcal/mol	57.8 °C
GATCCGGATGCGGATC ((((((....))))))	-35.4 kcal/mol	58.5 °C
GATCCGGATTCGGATC ((((((....))))))	-35.7 kcal/mol	59.1 °C
GATCCGGCAACGGATC ((((((....))))))	-35 kcal/mol	67.8 °C
GATCCGGCACCGGATC ((((((....))))))	-44 kcal/mol	63.8 °C
GATCCGGCCTCGGATC ((((((....))))))	-42.1 kcal/mol	58.7 °C
GATCCGGGAAACCGGACC (.(((((....))))).)	-13.2 kcal/mol	44.1 °C

Sequence	folding enthalpy [1]	Tm [2]
GATCCGGGAAACTGGGTC ((.((.(....).)).))	-30.1 kcal/mol	40 °C
GATCCGGGAACGGATC ((((((....))))))	-33.4 kcal/mol	66.1 °C
GATCCGGGAGCGGATC ((((((....))))))	-37.4 kcal/mol	61.1 °C
GATCCGGGCACGGATC ((((((....))))))	-31.1 kcal/mol	67.8 °C
GATCCGGGCCGGATC ((((((...))))))	-46.2 kcal/mol	60.3 °C
GATCCGGGGCGGATC ((((((...))))))	-37.2 kcal/mol	56 °C
GATCCGGTACCGGATC ((((((....))))))	-43.4 kcal/mol	64.5 °C
GATCCGGTCCGGATC ((((((...))))))	-40.6 kcal/mol	59.8 °C
GATCCGGTCGCGGATC ((((((....))))))	-36.7 kcal/mol	60.2 °C
GATCCGGTTACGGATC ((((((....))))))	-36.9 kcal/mol	68.5 °C
GATCCGGTTTCGGATC ((((((....))))))	-44.2 kcal/mol	59.5 °C
GATCCGTAACCGGATC ((((((....))))))	-39.2 kcal/mol	55.7 °C
GATCCGTAAGCGGATC ((((((....))))))	-35.3 kcal/mol	59.3 °C
GATCCGTACTCGGATC ((((((....))))))	-37.9 kcal/mol	58.7 °C
GATCCGTAGCGGATC ((((((...))))))	-35.6 kcal/mol	56 °C
GATCCGTAGGCGGATC ((((((....))))))	-41.3 kcal/mol	59.2 °C
GATCCGTAGTCGGATC ((((((....))))))	-36 kcal/mol	57 °C
GATCCGTATACGGATC ((((((....))))))	-45.4 kcal/mol	62.1 °C
GATCCGTATTCGGATC ((((((....))))))	-39.5 kcal/mol	58.7 °C
GATCCGTCAACGGATC ((((((....))))))	-35.9 kcal/mol	62 °C
GATCCGTCCTCGGATC ((((((....))))))	-48.3 kcal/mol	58 °C
GATCCGTCTCCGGATC ((((((....))))))	-39.8 kcal/mol	58.4 °C
GATCCGTCTTCGGATC ((((((....))))))	-40 kcal/mol	59.4 °C
